Compound activity from PubChem BioAssay.
Most compounds without a hit are left out; they make up all but 3.1% or so of the library.
Apaf1 inhib: blocks human Apaf-1 apoptosome activity. O14727. 330,000 tested, 0.71% active. inhibition, % at 20 µM. reconstituted apoptosome caspase-3 activity, DEVD-Rh110 fluorescence; active = inhibition of at least 40% at 20 µM;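 also: plate controls were DMSO wells for no effect and DEVD-CHO caspase inhibitor wells for full effect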
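Material: cell-free apoptosome with Apaf-1, procaspase-3 and caspase-9; Buffer or medium: Hepes pH 7.5 with detergent and BSA; Reagent: cytochrome c trigger plus (Z-DEVD)2-Rh110 caspase-3 substrate; Times: compound with Apaf-1, dATP, procaspase-3 30 min, then 50 min reaction, room temperature; Technique: Rh110 fluorescence intensity.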
SENP7 inh: inhibitors of human SENP7 protease. inhibition, % at 5 µM. Q9BQF6. AID 434973. recombinant SENP7, Z-RLRGG-aminoluciferin luminescence, 40 min. 330,000 tested, 1.5% active;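 active = inhibition above about 50% at the single test dose, limit read from the data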;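 also: plate controls were DMSO with enzyme for no effect and no enzyme buffer wells for full effect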
UBC13 polyUb: inhibitors of human UBC13 polyubiquitin chain formation. TR-FRET. inhibition, % at 20 µM. 330,000 tested, 0.47% active; in the data active = inhibition above about 45%, passing the limit was not always enough
Target sequence (P61088 whole entry, looked up): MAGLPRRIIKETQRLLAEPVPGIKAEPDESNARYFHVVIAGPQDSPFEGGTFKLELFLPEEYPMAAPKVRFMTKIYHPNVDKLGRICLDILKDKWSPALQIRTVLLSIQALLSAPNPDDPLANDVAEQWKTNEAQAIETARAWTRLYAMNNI
SENP8 block-1: blocks the human protease SENP8; Q96LD8; purified SENP8, Z-RLRGG-aminoluciferin cleavage, luminescence; inhibition, % at 10 µM; 330,000 tested, 1.2% active; AID 2540; in the data active = inhibition above about 50%
Target sequence (Q96LD8 whole entry, looked up): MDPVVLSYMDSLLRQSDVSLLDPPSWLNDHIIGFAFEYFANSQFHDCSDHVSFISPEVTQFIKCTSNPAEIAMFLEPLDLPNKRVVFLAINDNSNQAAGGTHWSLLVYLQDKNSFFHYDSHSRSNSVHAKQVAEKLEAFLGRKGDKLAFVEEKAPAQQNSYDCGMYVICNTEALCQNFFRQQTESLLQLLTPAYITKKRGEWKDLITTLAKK
SENP8 block-2: SENP8 (human) protease inhibition; Q96LD8; recombinant SENP8, Nedd8 substrate fluorescence; inhibition, % at 20 µM; 360,000 tested, 0.64% active; in the data active = inhibition mostly above about 40%, no sharp cut-off; inactive = mostly below about 27%
SENP6 block: blocks the human protease SENP6; Q9GZR1; Recombinant SENP6 catalytic domain, aminoluciferin luminescence; inhibition, % at 10 µM; 330,000 tested, 1.8% active; AID 2599;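 active = inhibition above about 50% at the single tested dose, limit read from the data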;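 also: plate controls were DMSO wells with enzyme for no effect and DMSO wells lacking enzyme for full effect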
Apaf-1 inh conf2: Apaf-1 inhibition, single-dose confirmed; shares compounds with Apaf1 inhib; reconstituted apoptosome, caspase-3 DEVD-Rh110 fluorescence; inhibition, % at 20 µM; 1,800 tested, 25% active; AID 504614;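 active = mean inhibition of at least 40% at 20 µM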;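 also: plate controls were DMSO wells for no effect and DEVD-CHO caspase inhibitor control wells for full effect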
Rh110 quench: interferes with Rh110 fluorescence, flagging false Apaf-1 inhibitors. shares compounds with Apaf1 inhib. Rh110 fluorescence interference, quenched caspase reaction. activation (fluorescence interference), % at 20 µM. 1,800 tested, under 10 active. AID 504615;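 active = signal rise of 40% or more at 20 µM, treated as a fluorescence artifact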
SENP8 conf: SENP8 (human) inhibition, single concentration confirmation. shares compounds with SENP8 block-2. purified SENP8, Nedd8-AMC/pro-Nedd8 cleavage fluorescence, 30 min. inhibition, % at 25 µM. 1,400 tested, 15% active; in the data active = inhibition mostly above about 39%, no sharp cut-off; inactive = mostly below about 34%
* marks the source's active call; other numbers are inactive results; i = inactive; x = no result shown; ! = repeats disagree.

SMILES	Apaf1 inhib	SENP7 inh	UBC13 polyUb	SENP8 block-1	SENP8 block-2	SENP6 block	SENP8 conf	others
COc1ccc2c(c1)NP(=S)(c1ccccc1)N2C (stereo not drawn)	x	x	x	x	54*	x	28
CN1CC[C@@]2(C)c3cc(O)ccc3N(C)[C@@H]12	x	x	x	x	44*!	x	62*
C[C@H]1COc2cc(N3CCN(C)CC3)ccc2S(=O)(=O)N1	x	x	x	x	22	x	x
c1cncc(C2CCCCN2)c1 (stereo not drawn)	-6	0	-1	-3	55*	7	10
O=[N+]([O-])c1ccc(N2CCCC2)c2ncccc12	2	-3	-148	10	81*	34	27
CC1([N+](=O)[O-])COP(=O)(NC2CCCC2)OC1 (stereo not drawn)	x	x	x	x	-18	x	x
CCCC1(CC(C)CC)C(=O)NC(=O)NC1=O (stereo not drawn)	x	x	x	x	9	x	x
O=C1NCN(c2ccccc2)C12CCN(C(c1cc3ccccc3o1)c1nnnn1Cc1ccccc1)CC2 (stereo not drawn)	x	x	x	x	22	x	x
O=[N+]([O-])c1cccc(CN2CC=C(c3ccc(F)cc3)CC2)c1	10	-6	7	-5	18	1	x
CCCOC(=O)c1c(N)n(Cc2cccs2)c2nc3ccccc3nc12	29	-2	10	-2	-284	5	x
Nc1c(C(=O)NCC2CCCO2)c2nc3ccccc3nc2n1Cc1ccco1 (stereo not drawn)	32	-2	-27	-6	-468	5	x
CN(C)Cc1c[nH]c2ccccc12	-4	-6	5	-1	41*	-2	2
CNCC(O)c1cccc(OC(=O)c2ccccc2C)c1 (stereo not drawn)	-3	-2	7	-3	22	-10	x
COc1cc(C2c3cc(O)c(OC)cc3CC3C(=O)OCC32)ccc1O (stereo not drawn)	x	x	x	x	44*	x	5
Cc1nonc1OCCNCCNc1ccc([N+](=O)[O-])c2cccnc12	10	0	-89	3	43*	1	20
CS(=O)(=O)CCN1CC2CCCC(C2)C1	x	x	x	x	11	x	x
OCCOc1ccccc1	-9	-4	-2	3	46*	-5	10
CCCCn1nnnc1C(c1ccnc2ccccc12)N1CCC2(CC1)C(=O)NCN2c1ccccc1 (stereo not drawn)	x	x	x	x	2	x	x
CCCCn1c(N)c(C(=O)OCCOC)c2nc3ccccc3nc21	24	4	2	3	-454	5	x
CN1C(=O)C(Cc2ccsc2)C(=O)N(C)C1=O	13	1	-39	5	47*	0	35
NNc1n[nH]c(=S)n1N	15	5	-16	-2	42*	-7	22
O=C1NC(=O)C(Nc2ccc(Cl)c(Cl)c2)C(=O)N1	x	x	x	x	65*	x	76*
CCN1CCN(c2cc(N3CCCC3)c([N+](=O)[O-])cc2F)CC1	-2	-1	-68	-3	42*	-15	20
O=C(CCc1ccccc1)N1C[C@H]2C[C@@H](C1)c1cccc(=O)n1C2	2	-13	-2	-17	61*	-16	29
COc1ccccc1CCNC(=O)CCC(=O)N1CC2C[C@@H](C1)Cn1c2cccc1=O	-7	-4	1	2	46*	-6	1
SMILES	Apaf1 inhib	SENP7 inh	UBC13 polyUb	SENP8 block-1	SENP8 block-2	SENP6 block	SENP8 conf	others
CC(C)CCOC(=O)c1c(N)n(CC2CCCO2)c2nc3ccccc3nc12 (stereo not drawn)	24	9	18	-1	i	7	x
O=C(O)c1ccc([N+](=O)[O-])c([N+](=O)[O-])c1	x	x	x	x	40*	x	32
CCOC(=O)[C@]12Cc3cc(C)ccc3[C@H]1N(C(C)C)C(=O)c1ccccc12	x	x	x	x	-1	x	x
C[C@@H]1COc2cccc(N3CCN(C)CC3)c2S(=O)(=O)N1	x	x	x	x	3	x	x
Nc1c([N+](=O)[O-])cc(F)c(N2CCNCC2)c1Br	-6	0	-60	-2	44*	-9	7
COc1ccc(NP2(=O)NCCCN2)cc1	x	x	x	x	13	x	x
CCOC(=O)[C@]12Cc3cc(C)ccc3[C@H]1N(Cc1ccccc1)C(=O)c1cc(F)c(F)cc12	x	x	x	x	-11	x	x
O=c1cc(C2CCNCC2)[nH][nH]1	58*	18	0	-2	55*	6	19	Apaf-1 inh conf2=9;Rh110 quench=-6
COc1cccc(C(c2nnnn2C2CCCCC2)N2CCC3(CC2)C(=O)NCN3c2ccccc2)c1OC (stereo not drawn)	x	x	x	x	34	x	x
COc1cc(C2c3cc4c(cc3CC3COC(=O)C32)OCO4)cc(OC)c1OC (stereo not drawn)	0	8	11	-1	8	12	x
O=[N+]([O-])c1ccccc1CN1CC=C(c2ccc(F)cc2)CC1	7	-6	-2	-1	44*	7	12
CC12CN3CC(C)(CN(C1)C31CCOCC1)C2=O	1	-7	5	-2	41*	5	5
CCNCCNc1ccc([N+](=O)[O-])c2cccnc12	0	9	-68	5	63*	8	19
CCOC(=O)[C@]12Cc3ccccc3[C@H]1N(CCC(=O)OC)C(=O)c1ccccc12	x	x	x	x	12	x	x
c1ccc(C(c2ccccc2)c2ccncc2)cc1	x	x	x	x	9	x	x
